# Assay outcomes (PubChem BioAssay)
# PTPN22 inh 2: blocks human PTPN22 phosphatase activity | Q9Y2R2 | recombinant LYP catalytic domain, DiFMUP fluorescence | inhibition, % at 2 µM | 96,000 compounds, 0.21% hits;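 active = inhibition at 2 µM at or above a set limit, the screen mean plus 3 SD, cut at about 24% in these data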;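 note: 0% = DMSO with enzyme and 100% = enzyme fully blocked by orthovanadate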
# Rev-RRE block: disrupts HIV-1 Rev binding to RRE RNA. P05866. Rev peptide-RRE RNA binding, FRET. inhibition, % at 8 µM. 97,000 compounds, 0.79% hits. AID 704;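 active = inhibition above the screen-wide mean plus 3 SD, cut at about 35% in these data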;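 note: 0% = median DMSO wells and 100% = median Neomycin B control wells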
# Target sequence (P05866 whole entry, looked up): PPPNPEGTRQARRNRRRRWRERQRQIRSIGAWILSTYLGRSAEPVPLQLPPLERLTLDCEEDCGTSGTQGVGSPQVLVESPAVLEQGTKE
#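 Assay system: labelled RRE RNA duplex and labelled Rev peptide / Medium: HEPES pH 7.5 salt buffer with EDTA / Reagent: labelled Rev peptide / Schedule: 5 + 15 min at 25 °C / Signal: FRET, excitation 480 nm, emission 540 nm donor and 671 nm acceptor / Benchmarks: DMSO and neomycin B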
# PLK1 kinase inh: blocks human PLK1 kinase activity | P53350 | recombinant PLK1 kinase, TR-FRET peptide phosphorylation | inhibition, % at 10 µM | 97,000 compounds, 0.53% hits | AID 619;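 active = inhibition of 50% or more in the single-concentration screen; inactive = inhibition below 50%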;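 note: 0% = DMSO max control and 100% = H-89 dihydrochloride min control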
# LYP act: LYP (human) phosphatase activation | Q9Y2R2 | 96,000 compounds, 0.11% hits | recombinant LYP, DiFMUP fluorescence; 0 = plate median, 100 = signal doubled | AID 697 | activation, % at 2 µM;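 active = activation at 2 µM above a set limit, the mean plus 5 SD, cut at about 37% in these data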
# EphB4 antag: blocks human EphB4 binding to ephrin-B2 | EphB4 LBD / TNYL-RAW-Alexa532 peptide, fluorescence polarization | P54760 | inhibition, % at 7 µM | 97,000 compounds, 0.15% hits;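 active = inhibition above the screen-wide mean inhibition plus 3 SD, cut at about 15% in these data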;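 note: 0% = DMSO wells and 100% = excess unlabeled TNYL-RAW peptide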
# Plk1 PBD FP: inhibitors of human Plk1 polo box domain binding; inhibition, %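 (tested at about 20 µM)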; P53350; 97,000 compounds, 0.13% hits; Plk1 PBD phosphopeptide binding, fluorescence polarization; AID 693; in the data active = inhibition above about 34%, passing the limit was not always enough
# * marks the source's active call; other numbers are inactive results; · = not tested or not shown; [ ] = dose if it differs, or a comment. The list is not random: actives were taken first. Their share in the collection is about 2%.
SMILES,PTPN22 inh 2,Rev-RRE block,PLK1 kinase inh,LYP act,EphB4 antag,Plk1 PBD FP
Fc1ccccc1NC(=S)N/N=C/c1ccccc1Br,-3,-2,2,1,4,-21
CCCN1C(=O)/C(=C/c2c(NCCCOC(C)C)nc3c(C)cccn3c2=O)SC1=S,10,94*[fluorescence artefact?],-36,-12,2,-57
COc1cc(C2=NOC(C(=O)N3CCCCCC3)C2)cc(OC)c1OC (stereo not given),-3,7,-3,2,8,-4
CN(C)c1ccc(/C=C/C(O)=C2/C(=O)N(C)C3(C)CC2c2ccccc2O3)cc1 (stereo not given),-1,121*[fluorescence artefact?],-20,-1,4,-54
O=C(NCCN1C(=O)C2C3C=CC(C3)C2C1=O)NCc1ccccc1 (stereo not given),·,5,54*,·,-7,12
COC(=O)CN1C(=O)C(O)(CC(=O)c2ccc(C)o2)c2ccccc21 (stereo not given),13,6,-15,-12,-5,10
CC1=C(C#N)C(=O)OC(C)(C)C1,-3,43*,-11,0,-1,-6
COc1ccc(C(=O)/C=C/N(C)C)cc1OC,0,5,-2,3,-7,3
CN(C)c1ccc(/C=C/c2nc3ccccc3s2)cc1,-1,106*[fluorescence artefact?],-15,3,-2,-29
CCOC(=O)C1C(=O)CC(O)(c2ccccc2)CC1c1ccccc1 (stereo not given),-7,-1,-9,6,5,-21
CCOc1cccc(C2C(C(=O)c3ccc(C)o3)=C(O)C(=O)N2c2nccs2)c1 (stereo not given),2,74*,-5,-3,2,12
COc1ccccc1NC(=O)c1sc2nc(Cc3ccccc3)cc(C(F)(F)F)c2c1N,14,44*,-9,-14,5,8
COc1ccc(N2C(=O)[C@@H]3[C@H](C2=O)[C@H]2c4ccccc4C=CN2[C@@H]3C(=O)Nc2ccccc2)cc1,-1,119*[fluorescence artefact?],-12,0,7,-154
CCOc1ccc2noc3c2c1C(=O)c1ccccc1-3,3,133*[fluorescence artefact?],-17,-5,2,39
COc1ccccc1NC(=O)c1sc2ncn(Cc3ccccc3C)c(=O)c2c1C,-8,2,-40,11,-8,0
O=C(NCc1ccccc1)c1ccc(Oc2ccc(C(=O)NCc3ccccc3)cc2)cc1,2,0,0,1,4,-10
OCCCc1nc2n(n1)C(c1cccs1)C=C(c1ccc(Br)cc1)N2 (stereo not given),4,135*[fluorescence artefact?],-28,-5,4,-149
N=C1/C(=C/c2cccs2)C(=O)N=C2SN=C(SCc3ccccc3)N12,2,4,-3,2,-5,-13
Cn1c(C(=O)N2CCN(c3ccc(Cl)cc3)CC2)cc2c(=O)[nH]c3ccccc3c21,8,1,52*,-8,3,16
CNc1ccc(Br)cc(C(=O)/C=C/c2cccc(OC)c2)c1=O,12,53*,-1,-16,12,0
Cc1cc(NCCOCCO)n2ncc(-c3ccc(Cl)cc3)c2n1,-2,11,-11,-5,-1,-16
CC(=O)Nc1cccc(NC(C)=O)n1,-2,9,-12,1,6,-3
CC1CCCN(C(=O)C23CCC(C)(C(=O)C2)C3(C)C)C1 (stereo not given),13,-1,-8,-13,-3,5
CCOc1ccc(-c2nc(CSCC(=O)N3CCN(c4cccc(OC)c4)CC3)c(C)o2)cc1,·,-2,64*,·,2,-5
COC(=O)Nc1sc2c(c1C(N)=O)CCCCCC2,2,1,-7,-2,1,7
SMILES,PTPN22 inh 2,Rev-RRE block,PLK1 kinase inh,LYP act,EphB4 antag,Plk1 PBD FP
CCc1cc2c(cc3c(=O)n(CC(=O)NCCCN4CC(C)CC(C)C4)ncn32)s1 (stereo not given),-6,2,-13,3,-1,11
CC(NC(=O)CN1CCCC1)C12CC3CC(CC(C3)C1)C2 (stereo not given),12,1,-16,-8,9,5
COc1ccc(-c2cc(C(F)(F)F)n3ncc(C(=O)NCc4ccco4)c3n2)cc1,-3,0,-10,2,0,5
O=C(Cn1cnc2ccccc21)Nc1ccc(C(=O)O)cc1,33*,3,-5,-35,2,5
CCOC(=O)C1=C(O)/C(=C/c2cn(CC(=O)NCC3CCCO3)c3ccccc23)SC1=Nc1ccc(C)cc1 (stereo not given),19,41*,-7,-19,0,10
CCN(CC)S(=O)(=O)c1cccc(-c2nnc(SCC(N)=O)n2CCc2ccccc2)c1,-7,5,-8,10,3,-5
Cn1nc(CC(=O)Nc2ncc(Br)s2)c2ccccc2c1=O,4,5,0,-2,2,38
COc1ccc(CSC2=NCCN2)cc1Cl,4,3,-11,-4,0,-24
O=C(Nc1ccc(N2CCN(C(=O)c3ccco3)CC2)cc1)c1ccc2c(c1)OCO2,-5,-2,-11,-1,-3,-9
Cc1cc(CNC(=O)Nc2ccc3c(c2)OCO3)nn1C,1,3,-14,-2,6,-3
Oc1c(C=NCc2ccc(F)cc2)[nH]c2ccc(Br)c(Cl)c12,11,99*[fluorescence artefact?],-7,-9,6,-18
CC1(C)Cc2c(c(N3CCOCC3)nc3sc(-c4ccc(C(=O)O)o4)c(N)c23)CO1,3,40*,-9,-1,6,-7
O=C(CSc1nc2ccsc2c(=O)n1-c1ccccc1)N1CCCC1,8,-1,-8,-10,-4,-10
CCOC(=O)C1=C(CSc2nc3c(cc2C#N)CN(C)CC3)OC(N)=C(C#N)C1c1ccccc1 (stereo not given),-4,57*,-4,1,2,2
Nn1c(Nc2ccccc2)nc2ccccc2c1=O,4,5,59*,-5,8,4
O=[N+]([O-])c1ccc(N/N=C/c2c[nH]c3ccccc23)c(S(=O)(=O)Nc2ccc(Cl)cc2)c1,0,65*[fluorescence artefact?],-10,2,5,-8
CN1CCN(c2cc(=O)n(C3CCCCC3)c(=O)[nH]2)CC1,·,8,65*,·,5,4
CSc1ccc(C2NC(=O)c3c(sc4c3CCN(C)C4)N2)cc1 (stereo not given),4,84*,-12,-7,0,-18
O=c1nc(/C=C/c2ccc(-c3ccc(F)cc3)o2)cc(C(F)(F)F)[nH]1,6,116*[fluorescence artefact?],-40,-6,-2,-14
CSc1ccc(C2C(C#N)=C(N)Oc3c2ccc(=O)c2c(C)oc(C)c32)cc1 (stereo not given),11,43*,0,-12,-10,-46
COc1ccc(/C=C/c2ccncc2)c2ccccc12,-10,141*[fluorescence artefact?],-14,10,-3,-11
COC(=O)c1cc(NC(=O)c2cccc(C(F)(F)F)c2)c(=O)oc1C/C=N/OCc1cccc(Cl)c1Cl,13,39*,-4,-14,-36,2
